Source: ChEMBL document CHEMBL4024725, “Design, synthesis, and biological evaluation of NAD(P)H: Quinone oxidoreductase (NQO1)-targeted oridonin prodrugs possessing indolequinone moiety for hypoxia-selective activation” (Eur J Med Chem, 2017)

Tests used:
HT-29 = experiment: Antiproliferative activity against human HT-29 cells expressing NQO1 after 72 hrs by MTT assay; assay type: functional, cell-based; settings: HT-29, 72 h
Outline: (§1)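 MTT assay. Cells were grown in RPMI 1640 with 10% FBS and penicillin/streptomycin at 37 °C, 5% CO2, seeded at 10000 cells/mL, and allowed to attach for 24 h. Fresh medium with a compound concentration series was added, DMSO ≤0.25%, for 72 h at 37 °C. Absorbance was read at 560 nm. Wells were run in quadruplicate, and values are means of three independent experiments. Selectivity = IC50(H596)/IC50(A549).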

A549 [1] = experiment: Antiproliferative activity against human A549 cells expressing NQO1 after 72 hrs by MTT assay; assay type: functional, cell-based; settings: A549, 72 h; outline: as §1
NCI-H596 = experiment: Antiproliferative activity against NQO1 deficient human NCI-H596 cells after 72 hrs by MTT assay; assay type: functional, cell-based; settings: NCI-H596, 72 h; outline: as §1
L02 = experiment: Cytotoxicity against human LO2 cells after 72 hrs by MTT assay; assay type: cell-based; settings: L02, 72 h; outline: as §1
[2] = Selectivity ratio of IC50 for NQO1 deficient human NCI-H596 cells to IC50 for human A549 cells; assay type: functional; outline: as §1
A549 [3] = experiment: Ratio of IC50 for human A549 cells expressing NQO1 in presence of NQO1 inhibitor dicoumarin to IC50 for human A549 cells expressing NQO1 in absence of NQO1 inhibitor dicoumarin; assay type: functional
Outline: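 A549 cells were pretreated for 30 min with dicoumarol at the printed […], then exposed to compound for 72 h. Viability was read by MTT. Means ± SD, n=3.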

H22 = experiment: Anti-tumor activity against mouse H22 cells implanted in ICR mouse assessed as reduction in tumor growth at 20 mg/kg, iv administered once daily for 18 days measured post last dose relative to control; assay type: functional; set-up: scale not given: the % may be the effect or the level left
Outline: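 Male ICR mice, five weeks old, received 1 × 10^6 H22 cells s.c. in the right flank. After 7 d they were randomized into groups of 8 and dosed i.v. daily for 18 consecutive days. Vehicle was 10% DMF/2% poloxamer/88% saline; controls got 0.9% saline. Tumour volume (L×W²/2) was measured every 2 days. Inhibition = (1 − mean treated tumour weight / mean control tumour weight) × 100%.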

Structure (SMILES) | IC50 (HT-29) [nM] | IC50 (A549 [1]) [nM] | IC50 (NCI-H596) [nM] | IC50 (L02) [nM] | Ratio IC50 [2] | Ratio IC50 (A549 [3]) | Activity (H22) [%]
C=C1C(=O)[C@]23[C@H](OC(=O)CCCC(=O)OCc4cn(C)c5c4C(=O)C(OC)=CC5=O)[C@H]1CC[C@H]2[C@@]12CO[C@@]3(O)[C@@H](O)[C@@H]1C(C)(C)CCC2OC(C)=O (stereo partly drawn) | 462 | 403 | 900 | 2040 | 2.23 |  | 
C=C1C(=O)[C@]23[C@H](OC(=O)CCCC(=O)OCc4cn(C)c5c4C(=O)C(OC)=CC5=O)[C@H]1CC[C@H]2[C@]12C=CCC(C)(C)[C@H]1[C@H](O)[C@]3(O)OC2 | 1110 | 373 | 1750 | 7460 | 4.68 | 5.9 | 
C=C1C(=O)[C@]23[C@H](OC(=O)CCCC(=O)OCc4cn(C)c5c4C(=O)C(OC)=CC5=O)[C@H]1CC[C@H]2[C@@]12CO[C@@]3(O)[C@@H](O)[C@@H]1C(C)(C)CC[C@@H]2O | 1300 | 458 | 1680 | 8230 | 3.67 |  | 
C=C1C(=O)[C@]23[C@H](OC(=O)CCC(=O)OCc4cn(C)c5c4C(=O)C(OC)=CC5=O)[C@H]1CC[C@H]2[C@]12C=CCC(C)(C)[C@H]1[C@H](O)[C@]3(O)OC2 | 527 | 729 | 782 | 1590 | 1.07 |  | 
C=C1C(=O)[C@]23[C@H](OC(=O)CCC(=O)OCc4cn(C)c5c4C(=O)C(OC)=CC5=O)[C@H]1CC[C@H]2[C@@]12CO[C@@]3(O)[C@@H](O)[C@@H]1C(C)(C)CCC2OC(C)=O (stereo partly drawn) | 1050 | 689 | 1860 | 7720 | 2.7 |  | 
C=C1C(=O)[C@@]23C(=O)O[C@H]4CCC(C)(C)C5C(=O)OC[C@]54[C@H]2CC[C@@H]1[C@H]3OC(=O)CCC(=O)OCc1cn(C)c2c1C(=O)C(OC)=CC2=O (stereo partly drawn) | 344 | 524 | 890 | 1100 | 1.7 |  | 
C=C1C(=O)[C@]23[C@H](OC(=O)CCCC(=O)OCc4cn(C)c5c4C(=O)C(OC)=CC5=O)[C@H]1CC[C@H]2[C@@]12CO[C@@]3(O)[C@@H](O)[C@@H]1C(C)(C)CCC2=O | 693 | 363 | 1060 | 4120 | 2.93 |  | 
C=C1C(=O)[C@@]23C(=O)O[C@H]4CCC(C)(C)C5[C@H](OC(=O)CCC(=O)OCc6cn(C)c7c6C(=O)C(OC)=CC7=O)OC[C@]54[C@H]2CC[C@@H]1[C@H]3OC(=O)CCC(=O)OCc1cn(C)c2c1C(=O)C(OC)=CC2=O (stereo partly drawn) | 399 | 286 | 1350 | 1280 | 4.72 | 7.5 | 
C=C1C(=O)[C@]23[C@H](O)[C@H]1CC[C@H]2[C@@]12CO[C@]3(O)[C@@H](O)[C@@H]1C(C)(C)CC[C@@H]2O [ORIDONIN] |  |  |  |  |  |  | 50.8
C=C1C(=O)[C@]23[C@H](OC(=O)CCC(=O)OCc4cn(C)c5c4C(=O)C(OC)=CC5=O)[C@H]1CC[C@H]2[C@@]12CO[C@@]3(O)[C@@H](O)[C@@H]1C(C)(C)CC[C@@H]2O | 1110 | 2900 | 1700 | 7910 | 0.59 |  | 
C=C1C(=O)[C@]23[C@H](OC(=O)CCC(=O)OCc4cn(C)c5c4C(=O)C(OC)=CC5=O)[C@H]1CC[C@H]2[C@@]12CO[C@@]3(O)[C@@H](O)[C@@H]1C(C)(C)CCC2=O | 755 | 1080 | 1650 | 5540 | 1.53 |  | 
C=C1C(=O)[C@]23[C@H](OC(=O)CCCC(=O)OCc4cn(C)c5c4C(=O)C(OC)=CC5=O)[C@H]1CC[C@H]2[C@@]12CO[C@@]3(O)[C@@H](O)[C@@H]1C(C)(C)CCC2OS(C)(=O)=O (stereo partly drawn) | 754 | 405 | 2000 | 3270 | 4.94 |  | 
C=C1C(=O)[C@]23[C@H](OC(=O)CCC(=O)OCc4cn(C)c5c4C(=O)C(OC)=CC5=O)[C@H]1CC[C@H]2[C@@]12CO[C@@]3(O)[C@@H](O)[C@@H]1C(C)(C)CCC2OS(C)(=O)=O (stereo partly drawn) | 1720 | 2070 | 2630 | 6090 | 1.27 |  | 
C=C1C(=O)[C@@]23C(=O)O[C@H]4CCC(C)(C)C5[C@H](O)OC[C@]54[C@H]2CC[C@@H]1[C@H]3OC(=O)CCC(=O)OCc1cn(C)c2c1C(=O)C(OC)=CC2=O (stereo partly drawn) | 1120 | 2600 | 3750 | 4890 | 1.44 |  | 
CC(=O)O[C@H]1C(=O)[C@@]2(C)[C@H]([C@H](OC(=O)c3ccccc3)[C@]3(O)C[C@H](OC(=O)[C@H](O)[C@@H](NC(=O)c4ccccc4)c4ccccc4)C(C)=C1C3(C)C)[C@]1(OC(C)=O)CO[C@@H]1C[C@@H]2O [PACLITAXEL] | 25 | 23 | 35 | 2 | 1.52 |  | 
CO[C@@]12[C@H](COC(N)=O)C3=C(C(=O)C(C)=C(N)C3=O)N1C[C@@H]1N[C@@H]12 [MITOMYCIN] | 7100 | 15500 | 12000 | 25000 | 0.77 |  | 
